# Source: PubChem BioAssay
# The source made the active and inactive calls. Cut-off read from the data, not from the text of the source, unless noted: active = inhibition above about 30%; inactive = the rest.
# Columns and labels:
# [1] = reducers of endogenous Her2 protein level, primary screen, SKBR3 breast tumor cells, AlphaScreen, ATP viability (AID 461;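 active = Her2 level under about 52% in both replicate screens, with viability over 70% of control, limit read from the data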;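 for Her2 level: lower value means less Her2 protein in the cells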;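 for viability: percent of carrier control wells set as 100% viability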); details: 18-24 h, measured here: SKBR3 viability, ATP luminescence, at 10 µM
# [2] = target: Receptor tyrosine-protein kinase erbB-2 (Homo sapiens) (UniProt P04626); assay: as above; details: 18-24 h, at 10 µM, stronger effect = lower value
# [3] = SK-BR-3 cell growth inhibitors, pilot screen, 24 h, human (AID 572;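 active = viability at or below 10% of carrier control in both of two separate runs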;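 note: compound exposure lasted between 18 and 24 h rather than exactly 24 h; 100% = carrier-treated control wells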); details: SK-BR-3 viability, CellTiter-Glo luminescence, at 10 µM, stronger effect = lower value
# [4] = HUVEC growth inhibition – cell-based, human, primary screen (AID 575;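 active = viability at or below 30% in both replicate assays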;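 note: 100% = median of untreated cell wells with 0.1% DMSO on each plate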); details: HUVEC proliferation, CellTiter-Glo luminescence, 72 h; at 10 µM; stronger effect = lower value
# How it was run: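 system = HUVEC primary cells | amount = 1250 cells/well | buffer or medium = supplemented EBM, 2% fetal bovine serum | dosing = single-point 10 µM, DMSO 0.1% final | times = 72 h compound incubation | detection = CTG luminescence | read-out = % viability relative to median vehicle-well signal on each plate | control set = vehicle and MePR control wells | format = collagen-coated 384-well format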
# [5] = growth inhibitors of H69AR lung tumor, primary screen, human, duplicate replicates (AID 580;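 active = viability at or under a set limit in both replicates, limit being median viability minus 3 SD, cut at about 48% in these data, passing the limit was not always enough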;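 note: 100% = mean luminescence of untreated wells and 0% = no signal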); details: H69AR lung tumor cells viability, ATP luminescence, 72 h; at 10 µM; stronger effect = lower value
# [6] = reversal of MRP1-mediated doxorubicin resistance, pilot screen, H69AR cells, doxorubicin co-treatment (AID 601;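 active = viability loss from added drug above about 55%, and viability with drug at most 40%, in both replicates, limit read from the data, passing the limit was not always enough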); details: CellTiter-Glo, 72 h, at 10 µM; for differential viability (reversal): stronger effect = higher value
# [7] = 384-well plate pilot, post-Golgi transport modulator project, inhibition of yeast transport mutant growth (AID 636; in the data active = inhibition above about 31%); details: absorbance 615 nm, about 18 h, stronger effect = higher value
# [8] = growth suppression of yeast trafficking mutant, preliminary HTS, modulators of trafficking downstream of Golgi apparatus project, 1536-format plate, OD 615 nm (AID 637); details: yeast transport mutant growth, absorbance 615 nm, 18 h; stronger effect = higher value
# [9] = H69AR cells + 2 uM doxorubicin, measured here: viability with 2 uM doxorubicin, stronger effect = lower value
# [10] = H69AR cells, compound alone cytotoxicity
# Receptor tyrosine-protein kinase erbB-2 (Homo sapiens), sequence (P04626 whole entry, looked up): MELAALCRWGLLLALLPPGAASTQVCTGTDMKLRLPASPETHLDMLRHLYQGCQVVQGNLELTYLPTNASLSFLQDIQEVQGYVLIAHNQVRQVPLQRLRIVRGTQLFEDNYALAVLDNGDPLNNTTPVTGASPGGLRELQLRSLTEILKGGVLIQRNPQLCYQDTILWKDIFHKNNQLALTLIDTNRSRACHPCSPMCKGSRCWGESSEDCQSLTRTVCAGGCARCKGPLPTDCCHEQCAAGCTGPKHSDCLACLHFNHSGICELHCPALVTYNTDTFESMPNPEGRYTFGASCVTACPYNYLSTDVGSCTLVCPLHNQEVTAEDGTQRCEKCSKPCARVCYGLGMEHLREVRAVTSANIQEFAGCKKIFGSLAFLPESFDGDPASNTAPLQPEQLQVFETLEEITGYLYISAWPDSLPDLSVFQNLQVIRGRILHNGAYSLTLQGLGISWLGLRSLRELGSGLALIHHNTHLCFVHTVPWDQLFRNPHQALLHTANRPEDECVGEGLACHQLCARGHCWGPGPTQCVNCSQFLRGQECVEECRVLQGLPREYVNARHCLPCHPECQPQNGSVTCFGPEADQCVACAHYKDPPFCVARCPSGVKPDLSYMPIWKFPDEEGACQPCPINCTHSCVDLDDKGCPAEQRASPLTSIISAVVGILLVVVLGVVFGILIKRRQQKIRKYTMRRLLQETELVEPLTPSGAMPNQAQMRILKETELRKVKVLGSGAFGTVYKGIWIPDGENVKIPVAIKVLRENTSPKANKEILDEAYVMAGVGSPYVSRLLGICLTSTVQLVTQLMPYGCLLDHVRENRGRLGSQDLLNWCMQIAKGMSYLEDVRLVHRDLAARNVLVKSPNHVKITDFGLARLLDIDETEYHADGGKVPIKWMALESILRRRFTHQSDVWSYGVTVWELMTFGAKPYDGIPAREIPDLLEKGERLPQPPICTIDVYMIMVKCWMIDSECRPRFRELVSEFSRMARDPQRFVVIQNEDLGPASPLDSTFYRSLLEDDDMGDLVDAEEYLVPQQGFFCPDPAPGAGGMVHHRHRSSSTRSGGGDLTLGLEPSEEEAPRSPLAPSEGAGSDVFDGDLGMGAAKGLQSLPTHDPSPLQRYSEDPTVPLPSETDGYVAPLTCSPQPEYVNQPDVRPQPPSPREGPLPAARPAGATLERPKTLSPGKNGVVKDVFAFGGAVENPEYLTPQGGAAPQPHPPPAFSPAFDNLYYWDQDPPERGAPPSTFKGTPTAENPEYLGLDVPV
SMILES,viability [1] [%],Her2 level [2],viability [3],viability [4],viability [5],differential viability (reversal) ([6]; H69AR cells + 2 uM doxorubicin),"viability [6, 9] [%]","viability [6, 10] [%]",inhibition [7],inhibition [8]
CC1(C)Cc2c(sc3c2C2=NCCN2C=N3)CO1,111,104% (inactive),111% (inactive),91.5% (inactive),90.9% (inactive),1.75% (inactive),89.2,90.9,-3.82% (inactive),-4.55% (inactive)
COc1cc(OC)c(C2C(C#N)=C(N)OC3=C2C(=O)CC(C)(C)C3)cc1OC (stereo not given),85.5,106% (inactive),85.5% (inactive),61.9% (inactive),83.2% (inactive),-1.53% (inactive),84.7,83.2,0.91% (inactive),-9.02% (inactive)
CCn1c(=O)cc(SCC(=O)N2CCN(C3CCCCC3)CC2)c2ccccc21,88.5,77% (inactive),88.5% (inactive),79.2% (inactive),83.5% (inactive),7.01% (inactive),76.5,83.5,-0.92% (inactive),0.18% (inactive)
O=C(C1CC1)N1CCc2cc(S(=O)(=O)N(CCO)Cc3ccccc3)ccc21,94,102% (inactive),94% (inactive),77% (inactive),98.8% (inactive),-1.38% (inactive),100,98.8,-0.4% (inactive),-0.33% (inactive)
Cc1ccc(S(=O)(=O)NC(=O)c2cc(C)n(CCCn3ccnc3)c2C)cc1,101,84% (inactive),101% (inactive),94.2% (inactive),90.7% (inactive),2.88% (inactive),87.8,90.7,-7.2% (inactive),0.82% (inactive)
COc1cc(-c2c(C#N)c(N)nc3c2CCCC3)cc(OC)c1OC,89,72% (inactive),89% (inactive),74.2% (inactive),76.4% (inactive),-9.71% (inactive),86.1,76.4,-2.63% (inactive),3.39% (inactive)
COc1ccc(S(=O)(=O)n2nc(OC(=O)c3ccc(C)cc3)cc2N)cc1,92.5,72% (inactive),92.5% (inactive),91.6% (inactive),97.7% (inactive),-7.45% (inactive),105,97.7,-4.47% (inactive),-5.67% (inactive)
Cc1cc(NC(=O)NC(=O)c2cccc(OC(F)(F)C(F)F)c2)n[nH]1,99.5,94% (inactive),99.5% (inactive),80.4% (inactive),85.2% (inactive),-12.8% (inactive),98,85.2,-3.73% (inactive),20% (inactive)
O=C1CC(N2CCN(c3cccc(C(F)(F)F)c3)CC2)C(=O)N1c1ccccc1 (stereo not given),93.5,112% (inactive),93.5% (inactive),92.3% (inactive),103% (inactive),13% (inactive),90,103,-2.08% (inactive),-12.7% (inactive)
Cc1cc(NC(=O)CSc2nnc(COc3cccc(C)c3C)n2Cc2ccco2)no1,102,94% (inactive),102% (inactive),97.5% (inactive),104% (inactive),19.5% (inactive),85,104,-4.59% (inactive),-0.79% (inactive)
Cc1cc(NC(=O)COc2cccc(Oc3ccccc3)c2)no1,75.5,90% (inactive),75.5% (inactive),50.9% (inactive),22.4% (active),-38.2% (inactive),60.6,22.4,-0.38% (inactive),3.33% (inactive)
O=C(O)c1[nH]c2ccc(Cl)cc2c1CC(=O)N1CCN(C(=O)c2ccco2)CC1,83.5,112% (inactive),83.5% (inactive),108% (inactive),95.8% (inactive),5.25% (inactive),90.5,95.8,-4.34% (inactive),-9.83% (inactive)
CCOC(=O)CN(C(=O)CSc1nnc(-c2ccncc2)n1CCCN(C)C)c1ccccc1,107,98.5% (inactive),107% (inactive),106% (inactive),87.6% (inactive),9.5% (inactive),78.1,87.6,-5.19% (inactive),1.9% (inactive)
CSCCC(NC(=O)c1ccco1)C(=O)OC(C)C(=O)NC(=O)NC1CCCCC1 (stereo not given),88,99% (inactive),88% (inactive),96.1% (inactive),111% (inactive),16.1% (inactive),95,111,-3.9% (inactive),8.52% (inactive)
COc1ccc2c(c1)[nH]c1c(=O)n(CC3CCCO3)cnc12 (stereo not given),86,94% (inactive),86% (inactive),97.2% (inactive),90.5% (inactive),-4.4% (inactive),94.9,90.5,-3.42% (inactive),-6.39% (inactive)
O=C(CSc1ncn[nH]1)c1ccco1,120,92% (inactive),120% (inactive),95.9% (inactive),94.7% (inactive),-3.81% (inactive),98.5,94.7,-1.56% (inactive),0.33% (inactive)
CN1CC(=O)N(CC(=O)NCCc2ccc(F)cc2)c2ccccc2C1=O,95,90.5% (inactive),95% (inactive),105% (inactive),90% (inactive),-3.62% (inactive),93.6,90,-6.36% (inactive),1.75% (inactive)
COC(=O)c1onc(C(=O)c2ccccc2)c1C(=O)OC,104,89.5% (inactive),104% (inactive),98.8% (inactive),97.1% (inactive),12.7% (inactive),84.4,97.1,-4.34% (inactive),3.71% (inactive)
COc1cccc(Cn2c(Oc3ccccc3)nc3c2c(=O)n(C)c(=O)n3C)c1,100,104% (inactive),100% (inactive),72.7% (inactive),83.8% (inactive),3.32% (inactive),80.5,83.8,-0.13% (inactive),6.07% (inactive)
O=C(NC1CCCC1)C1CC1c1ccccc1 (stereo not given),100,102% (inactive),100% (inactive),93.9% (inactive),98.3% (inactive),-2.33% (inactive),101,98.3,-6.13% (inactive),1.15% (inactive)
Cc1[nH]c(=O)[nH]c(=O)c1S(=O)(=O)N1CCN(c2cccc(Cl)c2)CC1,88,112% (inactive),88% (inactive),82.6% (inactive),93.2% (inactive),1.64% (inactive),91.6,93.2,3.95% (inactive),-9.35% (inactive)
CCCCOC(=O)CN1C(=O)c2ccc(C(=O)OCCCC)cc2C1=O,87,94% (inactive),87% (inactive),92.3% (inactive),106% (inactive),10.4% (inactive),95.3,106,-2.97% (inactive),0.82% (inactive)
N#CC(C(=O)c1ccco1)c1ccccn1 (stereo not given),106,81% (inactive),106% (inactive),98.1% (inactive),86.1% (inactive),4.21% (inactive),81.9,86.1,-7.37% (inactive),0.67% (inactive)
COCCn1c(C23CC4CC(CC(C4)C2)C3)n[nH]c1=S,90,94.5% (inactive),90% (inactive),79.5% (inactive),77.2% (inactive),1.57% (inactive),75.6,77.2,-2.34% (inactive),1.33% (inactive)
Cc1ccc(F)cc1NC(=O)Cc1nn(C)c(=O)c2ccccc12,96.5,74.5% (inactive),96.5% (inactive),74.1% (inactive),93.4% (inactive),15.8% (inactive),77.6,93.4,-0.66% (inactive),-0.16% (inactive)
COc1ccc(NC(=O)c2cc(C)on2)cc1OC,110,93% (inactive),110% (inactive),104% (inactive),96.7% (inactive),8.07% (inactive),88.6,96.7,-5.87% (inactive),3.28% (inactive)
O=C(c1cnn2c(C(F)(F)F)cc(-c3ccco3)nc12)N1CCc2ccccc2C1,76,112% (inactive),76% (inactive),69.9% (inactive),89.6% (inactive),3.92% (inactive),85.7,89.6,-1.33% (inactive),-9.37% (inactive)
CC1CCCCC1NC(=O)CCCc1nc2ccccc2c(=O)[nH]1 (stereo not given),80.5,93.5% (inactive),80.5% (inactive),105% (inactive),110% (inactive),13.7% (inactive),96.2,110,0.27% (inactive),2.46% (inactive)
COc1cc(C2C(C#N)=C(N)OC3=C2C(=O)CCC3)ccc1OC(=O)N1CCOCC1 (stereo not given),132,91.5% (inactive),132% (inactive),93% (inactive),87.3% (inactive),3.67% (inactive),83.6,87.3,-5.87% (inactive),-0.66% (inactive)
